Laboratory results: ChEMBL document CHEMBL1122781, “[(Aminomethyl)aryloxy]acetic acid esters. A new class of high-ceiling diuretics. 1. Effects of nitrogen and aromatic nuclear substitution” (J Med Chem, 1984)

Columns and labels:
Canis familiaris [1] = assay: Diuretic activity was evaluated by measuring amount of Cl- during 0-6 h in urine of normotensive saline loaded dogs at 1.0 mg/kg, po; assay type: ADME, organism-based, Canis lupus familiaris; parameters: dose 1 mg/kg, route oral; settings: dog, in vivo
Procedure, shortened: (§1)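 Conscious female dogs, each given one oral dose per experiment. Urine and heparinized venous plasma were taken at each collection time. Urine was centrifuged and chilled, and plasma was separated within 30 min. Both were assayed for Na+, K+, Cl−, urate and glucose. Results are mean excretion in mequiv kg−1 (6 h)−1, with at least two dogs per dose.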

Rattus norvegicus [2] = assay: Diuretic activity was evaluated by measuring amount of K+ during 0-6 h in urine of normotensive saline loaded rats at 1.0 mg/kg, po; assay type: ADME, organism-based; parameters: dose 1 mg/kg, route oral; settings: in vivo
Procedure, shortened: (§2)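 Male Sprague–Dawley rats (275–375 g), fed and watered ad libitum before testing but not during it, eight per group. Compound in 0.2% methylcellulose/water given orally at 2 mL/kg, immediately followed by a 0.9% saline load equal to 5% of body weight. Rats were kept in individual metabolism cages. Urine was sampled at 2, 6 and 24 h for volume, Na+, K+, Cl−, uric acid and osmolality.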

Rattus norvegicus [3] = assay: Diuretic activity was evaluated by measuring amount of Na+ during 0-6 h in urine of normotensive saline loaded rats at 0.3 mg/kg, po; assay type: ADME, organism-based; parameters: dose 0.3 mg/kg, route oral; settings: in vivo
Procedure, shortened: (§3)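 Male normotensive Sprague–Dawley rats (275–375 g), eight per group. Test compound or vehicle (0.2% methylcellulose in water, 2 mL/kg) is given by mouth, followed at once by a 0.9% saline load equal to 5% of body weight. Rats are housed in metabolism cages without food or water. Urine is collected at 2, 6 and 24 h and assayed for Na+, K+, Cl−, uric acid and osmolality.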

[4] = Diuretic activity was evaluated by measuring amount of K+ during 0-6 hr in urine of normotensive water loaded monkey at 3mg/kg, po; settings: simiiformes, in vivo
Canis familiaris [5] = assay: Diuretic activity was evaluated by measuring amount of Na+ during 0-6 hr in urine of normotensive saline loaded dogs at 0.1 mg/kg, po; assay type: ADME, organism-based, Canis lupus familiaris; parameters: dose 0.1 mg/kg, route oral; settings: dog, in vivo
Procedure, shortened: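 Conscious dogs, each given a single oral dose per experiment, with at least two dogs per dose. Urine volume is measured; aliquots are centrifuged and chilled. Heparinized venous blood (4 mL) is drawn at each urine collection. Urine and plasma are analyzed for Na+, K+, Cl−, urate and glucose. Result is mean Na+ excretion in mequiv kg−1 (6 h)−1.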

Rattus norvegicus [6] = assay: Diuretic activity was evaluated by measuring amount of K+ during 0-6 h in urine of normotensive saline loaded rats at 100.0 mg/kg, po; assay type: ADME, organism-based; parameters: dose 100 mg/kg, route oral; settings: in vivo; procedure, shortened: as §2
Rattus norvegicus [7] = assay: Oral dose necessary to produce an excretion of 2 mequiv of Na+/kg in the rat urine in the 4-h period after peroral administration; assay type: ADME, organism-based; settings: in vivo
Rattus norvegicus [8] = assay: Percent change of arterial blood pressure in spontaneously hypertensive rats at the dose of 3 mg/kg (p.o.) after 6 hr (control BP(mm Hg)=221); assay type: functional; settings: route oral
[9] = Diuretic activity was evaluated by measuring amount of Na+ during 0-6 hr in urine of normotensive […] monkey at 1 mg/kg, po; assay type: ADME, organism-based; parameters: dose 1 mg/kg, route oral; settings: simiiformes, in vivo
Procedure, shortened: (§4)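 Male and female cynomolgus monkeys, fasted 16–18 h with water until dosing, six per dose. Compound or vehicle is given through a nasogastric tube, then a 50 mL/kg water load. No food or water for 6 h in metabolism cages. Urine is collected at 0–1, 1–2, 2–4 and 4–6 h and analyzed for electrolytes, uric acid and glucose.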

Canis familiaris [10] = assay: Diuretic activity was evaluated by measuring amount of Cl- during 0-6 h in urine of normotensive saline loaded dogs at 10.0 mg/kg, po; assay type: ADME, organism-based, Canis lupus familiaris; parameters: dose 10 mg/kg, route oral; settings: dog, in vivo; procedure, shortened: as §1
[11] = Diuretic activity was evaluated by measuring amount of K+ during 0-6 hr in urine of […] monkey at 1 mg/kg, po; assay type: ADME, organism-based; parameters: dose 1 mg/kg, route oral; settings: simiiformes, in vivo
Procedure, shortened: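 Male and female cynomolgus monkeys, fasted 16–18 h with water until dosing, six per dose. Compound or vehicle was given by pediatric nasogastric tube, followed at once by a 50 mL/kg water load. Monkeys were kept in metabolism cages without food or water for 6 h. Urine was collected at 0–1, 1–2, 2–4 and 4–6 h, and volume, electrolytes, uric acid and glucose were measured.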

Rattus norvegicus [12] = assay: Diuretic activity was evaluated by measuring amount of Na+ during 0-6 h in urine of normotensive saline loaded rats at 100.0 mg/kg, po; assay type: ADME, organism-based; parameters: dose 100 mg/kg, route oral; settings: in vivo; procedure, shortened: as §3
Rattus norvegicus [13] = assay: Diuretic activity was evaluated by measuring amount of Cl- during 0-6 hr in urine of normotensive saline loaded rats at 3.0mg/kg, po; assay type: ADME, organism-based; settings: in vivo, 3 mg/kg; procedure, shortened: as §2
Rattus norvegicus [14] = assay: Diuretic activity was evaluated by measuring amount of Na+ during 0-6 hr in urine of normotensive saline loaded rats at 0.1 mg/kg, po; assay type: ADME, organism-based; parameters: dose 0.1 mg/kg, route oral; settings: in vivo; procedure, shortened: as §3
Canis familiaris [15] = assay: Diuretic activity was evaluated by measuring amount of K+ during 0-6 hr in urine of normotensive saline loaded dogs at 0.1 mg/kg, po; assay type: ADME, organism-based, Canis lupus familiaris; parameters: dose 0.1 mg/kg, route oral; settings: dog, in vivo; procedure, shortened: as §1
[16] = Diuretic activity was evaluated by measuring amount of Na+ during 0-6 hr in urine of normotensive […] monkey at 30mg/kg, po; assay type: ADME, organism-based; settings: simiiformes, in vivo; procedure, shortened: as §4
Canis familiaris [17] = assay: Diuretic activity was evaluated by measuring amount of Cl- during 0-6 h in urine of normotensive saline loaded dogs at 3.0 mg/kg, po; assay type: ADME, organism-based, Canis lupus familiaris; parameters: dose 3 mg/kg, route oral; settings: dog, in vivo; procedure, shortened: as §1
Canis familiaris [18] = assay: Diuretic activity was evaluated by measuring amount of Cl- during 0-6 h in urine of normotensive saline loaded dogs at 0.3mg/kg, po; assay type: ADME, organism-based, Canis lupus familiaris; settings: dog, in vivo; procedure, shortened: as §1
Canis familiaris [19] = assay: Diuretic activity was evaluated by measuring amount of K+ during 0-6 hr in urine of normotensive saline loaded dogs at 0.03mg/kg, po; assay type: ADME, organism-based, Canis lupus familiaris; settings: dog, in vivo; procedure, shortened: as §1
Rattus norvegicus [20] = assay: Diuretic activity was evaluated by measuring amount of Cl- during 0-6 hr in urine of normotensive saline loaded rats at 1.0mg/kg, po; assay type: ADME, organism-based; settings: in vivo, 1 mg/kg; procedure, shortened: as §2
Rattus norvegicus [21] = assay: Diuretic activity was evaluated by measuring amount of Cl- during 0-6 hr in urine of normotensive saline loaded rats at 0.3mg/kg, po; assay type: ADME, organism-based; settings: in vivo; procedure, shortened: as §2
Rattus norvegicus [22] = assay: Diuretic activity was evaluated by measuring amount of K+ during 0-6 hr in urine of normotensive saline loaded rats at 0.1 mg/kg, po; assay type: ADME, organism-based; parameters: dose 0.1 mg/kg, route oral; settings: in vivo; procedure, shortened: as §2
Rattus norvegicus [23] = assay: Diuretic activity was evaluated by measuring amount of Na+ during 0-6 hr in urine of normotensive saline loaded rats at 1.0mg/kg, po; assay type: ADME, organism-based; settings: in vivo, 1 mg/kg; procedure, shortened: as §3
Rattus norvegicus [24] = assay: Percent change of arterial blood pressure in spontaneously hypertensive rats at the dose of 3 mg/kg (p.o.) after 24 hr (control BP(mm Hg)=221); assay type: functional; settings: route oral
Rattus norvegicus [25] = assay: Diuretic activity was evaluated by measuring amount of K+ during 0-6 hr in urine of normotensive saline loaded rats at 10.0mg/kg, po; assay type: ADME, organism-based; settings: in vivo, 10 mg/kg; procedure, shortened: as §2
Rattus norvegicus [26] = assay: Diuretic activity was evaluated by measuring amount of K+ during 0-6 hr in urine of normotensive saline loaded rats at 3.0mg/kg, po; assay type: ADME, organism-based; settings: in vivo, 3 mg/kg; procedure, shortened: as §3
Canis familiaris [27] = assay: Diuretic activity was evaluated by measuring amount of K+ during 0-6 hr in urine of normotensive saline loaded dogs at 10.0mg/kg, po; assay type: ADME, organism-based, Canis lupus familiaris; settings: dog, in vivo, 10 mg/kg; procedure, shortened: as §1
Rattus norvegicus [28] = assay: Diuretic activity was evaluated by measuring amount of Cl- during 0-6 hr in urine of normotensive saline loaded rats at 100.0mg/kg, po; assay type: ADME, organism-based; settings: in vivo, 100 mg/kg; procedure, shortened: as §2
Canis familiaris [29] = assay: Diuretic activity was evaluated by measuring amount of Cl- during 0-6 hr in urine of normotensive saline loaded dogs at 0.03mg/kg, po; assay type: ADME, organism-based, Canis lupus familiaris; settings: dog, in vivo; procedure, shortened: as §1

Structure (SMILES): CCOC(=O)COc1ccc(C(=O)c2ccc(O)c(CN)c2)c(Cl)c1Cl.Cl
- Diuretic activity (Canis familiaris [1]): 6.2 m equiv kg-1
- Diuretic activity (Rattus norvegicus [2]): 3 m equiv kg-1
- Diuretic activity (Rattus norvegicus [3]): 9.6 m equiv kg-1
- Diuretic activity [4]: 1.1 m equiv kg-1
- Diuretic activity (Canis familiaris [5]): 0.7 m equiv kg-1
- Diuretic activity (Rattus norvegicus [6]): 3.6 m equiv kg-1
- ED2 (Rattus norvegicus [7]): 3 mg/kg
- Change (Rattus norvegicus [8]): -13%
- Diuretic activity [9]: 2.7 m equiv kg-1
- Diuretic activity (Canis familiaris [10]): 7 m equiv kg-1
- Diuretic activity [11]: 0.7 m equiv kg-1
- Diuretic activity (Rattus norvegicus [12]): 13.8 m equiv kg-1
- Diuretic activity (Rattus norvegicus [13]): 16.3 m equiv kg-1
- Diuretic activity (Rattus norvegicus [14]): 6.6 m equiv kg-1
- Diuretic activity (Canis familiaris [15]): 0.6 m equiv kg-1
- Diuretic activity [16]: 6.4 m equiv kg-1
- Diuretic activity (Canis familiaris [17]): 7.9 m equiv kg-1
- Diuretic activity (Canis familiaris [18]): 3 m equiv kg-1
- Diuretic activity (Canis familiaris [19]): 0.3 m equiv kg-1
- Diuretic activity (Rattus norvegicus [20]): 14.8 m equiv kg-1
- Diuretic activity (Rattus norvegicus [21]): 11.3 m equiv kg-1
- Diuretic activity (Rattus norvegicus [22]): 2.6 m equiv kg-1
- Diuretic activity (Rattus norvegicus [23]): 12.8 m equiv kg-1
- Change (Rattus norvegicus [24]): -14%
- Diuretic activity (Rattus norvegicus [25]): 3.3 m equiv kg-1
- Diuretic activity (Rattus norvegicus [26]): 3.8 m equiv kg-1
- Diuretic activity (Canis familiaris [27]): 1.7 m equiv kg-1
- Diuretic activity (Rattus norvegicus [28]): 16.6 m equiv kg-1
- Diuretic activity (Canis familiaris [29]): 0.5 m equiv kg-1
